The source of these data is ChEMBL document CHEMBL1134337, “Behavioral approach to nondyskinetic dopamine antagonists: identification of seroquel” (J Med Chem, 2001).

Molecules are shown by their SMILES.

Experiment [1] can be described thus: Number of animals showing dyskinesias was determined in haloperidol sensitized 9 cebus monkeys after (po) administration of 80 mg/kg. The experiment is classed as functional. In outline: (§1)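 Adult female and male Cebus monkeys sensitized with oral haloperidol 1 mg/kg once per week until dyskinetic reactions occurred. Test drug given orally (2 mL/kg) in 0.5% w/w hydroxypropylmethylcellulose with 0.1% w/w Tween 80 in distilled water, at least 2 weeks between treatments. Two observers watched continuously for 6-7 h, recording reaction type and severity every 30 min. Score is monkeys with dyskinesias/monkeys tested.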

In experiment [2] the target is D(2) dopamine receptor (Rattus norvegicus) (UniProt P61169). Put plainly: Binding affinity at dopamine receptor D2 from rat by spiropiperidone displacement. The essentials:
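D2 receptor binding was read as % displacement of spiropiperidone, with test compound at 1000 nM unless stated otherwise. IC50 values used at least five concentrations per compound in triplicate. Each value is the mean of two replicate experiments differing by 5% or less.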

Experiment [3] concerns Mus musculus. As to the kind of experiment: Antagonism of apomorphine induced climbing was determined in female swiss -Wbster mice after (ip) administration of 20 mg/kg. The experiment is classed as functional. The essentials: (§2)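 Female Swiss-Webster mice (about 20 g) were fasted about 24 h, then given test compound or vehicle ip or po (N = 20 per group). Vehicle was 0.5% w/w hydroxypropylmethylcellulose with 0.1% w/w Tween 80 in water. After 30 min, mice received apomorphine HCl 1.25 mg/kg sc. At 13 min, each mouse was watched for 1 min; score was mean of highest and lowest rung of 27. Groups were compared with vehicle by Student's t-test.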

Experiment [4] deals with Mus musculus. Put plainly: Antagonism of apomorphine induced climbing was determined in female swiss -Wbster mice after (ip) administration of 40 mg/kg. In kind it is functional. The essentials:
as §2

Experiment [5] relates to Mus musculus. Put plainly: Antagonism of apomorphine induced climbing was determined in female swiss -Wbster mice after (ip) administration of 80 mg/kg. The experiment is classed as functional. In outline: as §2
For experiment [6], the system named is Mus musculus. Put plainly: Antagonism of apomorphine induced climbing was determined in female swiss -Wbster mice after (po) administration of 20 mg/kg. In kind it is functional. The essentials: as §2
Experiment [7] has as its system Mus musculus. As to the kind of experiment: Antagonism of apomorphine induced climbing was determined in female swiss -Wbster mice after (po) administration of 40 mg/kg. The experiment is classed as functional. In outline:
as §2

In experiment [8] the test system is Mus musculus. As to the kind of experiment: Antagonism of apomorphine induced climbing was determined in female swiss -Wbster mice after (po) administration of 80 mg/kg. The experiment is classed as functional. In outline: as §2
Experiment [9] deals with Mus musculus. Put plainly: Antagonism of apomorphine induced swimming was determined in female swiss -Wbster mice after (po) administration of 20 mg/kg. In kind it is functional.
Experiment [10] relates to Mus musculus. Put plainly: Antagonism of apomorphine induced swimming was determined in female swiss -Wbster mice after (po) administration of 40 mg/kg. The experiment is classed as functional.
Experiment [11] has as its system Mus musculus. As to the kind of experiment: Antagonism of apomorphine induced swimming was determined in female swiss -Wbster mice after (po) administration of 80 mg/kg. In kind it is functional.
A short description of experiment [12]: Number of animals showing dyskinesias was determined in haloperidol sensitized 2 cebus monkeys after (po) administration of 10 mg/kg. The experiment is classed as functional. In outline:
as §1

Experiment [13] can be described thus: Number of animals showing dyskinesias was determined in haloperidol sensitized 2 cebus monkeys after (po) administration of 20 mg/kg. In kind it is functional. The essentials: as §1
For a further experiment, the target named is D(2) dopamine receptor (Rattus norvegicus, UniProt P61169). As to the kind of experiment: Inhibition of spiropiperidone binding at dopamine receptor D2 of rat.
Chain of D(2) dopamine receptor (P61169 whole entry): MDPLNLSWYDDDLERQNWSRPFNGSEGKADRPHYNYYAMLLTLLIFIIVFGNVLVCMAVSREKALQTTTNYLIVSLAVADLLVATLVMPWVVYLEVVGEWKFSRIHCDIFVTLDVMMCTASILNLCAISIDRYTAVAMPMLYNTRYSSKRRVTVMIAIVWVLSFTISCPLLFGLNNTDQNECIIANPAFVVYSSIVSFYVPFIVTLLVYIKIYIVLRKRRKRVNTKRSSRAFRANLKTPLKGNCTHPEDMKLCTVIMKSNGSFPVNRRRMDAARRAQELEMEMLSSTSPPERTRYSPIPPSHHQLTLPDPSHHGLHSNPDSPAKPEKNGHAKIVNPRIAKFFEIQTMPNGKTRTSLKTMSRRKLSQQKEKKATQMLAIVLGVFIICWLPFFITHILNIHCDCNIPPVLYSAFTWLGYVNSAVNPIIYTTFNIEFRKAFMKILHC
The test system of experiment [14] is Mus musculus. Put plainly: Antagonism of apomorphine induced climbing was determined in female swiss -Webster mice after (ip) administration of 10 mg/kg. In kind it is functional. In outline:
as §2

Experiment [15] relates to Mus musculus. Put plainly: Antagonism of apomorphine induced climbing was determined in female swiss -Webster mice after (ip) administration of 2.5 mg/kg. The experiment is classed as functional. In outline: as §2
In experiment [16] the test system is Mus musculus. Put plainly: Antagonism of apomorphine induced climbing was determined in female swiss -Webster mice after (ip) administration of 20 mg/kg. In kind it is functional. The essentials: as §2
Experiment [17] concerns Mus musculus. As to the kind of experiment: Antagonism of apomorphine induced climbing was determined in female swiss -Webster mice after (ip) administration of 40 mg/kg. In kind it is functional. In outline:
as §2

Experiment [18] deals with Mus musculus. Put plainly: Antagonism of apomorphine induced climbing was determined in female swiss -Webster mice after (ip) administration of 5 mg/kg. The experiment is classed as functional. The essentials: as §2
Experiment [19] concerns Mus musculus. As to the kind of experiment: Antagonism of apomorphine induced swimming was determined in female swiss -Webster mice after (ip) administration of 10 mg/kg. The experiment is classed as functional.
For experiment [20], the system named is Mus musculus. As to the kind of experiment: Antagonism of apomorphine induced swimming was determined in female swiss -Webster mice after (ip) administration of 2.5 mg/kg. In kind it is functional.
For experiment [21], the system named is Mus musculus. As to the kind of experiment: Antagonism of apomorphine induced swimming was determined in female swiss -Webster mice after (ip) administration of 20 mg/kg. In kind it is functional.
Experiment [22] concerns Mus musculus. As to the kind of experiment: Antagonism of apomorphine induced swimming was determined in female swiss -Webster mice after (ip) administration of 40 mg/kg. In kind it is functional.
Experiment [23] concerns Mus musculus. Put plainly: Antagonism of apomorphine induced swimming was determined in female swiss -Webster mice after (ip) administration of 5 mg/kg. In kind it is functional.
Experiment [24] is described as follows: Number of animals showing dyskinesias was determined in haloperidol sensitized cebus monkey after (po) administration of 40 mg/kg. In kind it is functional. In outline:
as §1

Experiment [25] deals with Mus musculus. As to the kind of experiment: Antagonism of apomorphine induced climbing was determined in female swiss -Webster mice after (po) administration of 20 mg/kg. The experiment is classed as functional. In outline: as §2
For experiment [26], the system named is Mus musculus. As to the kind of experiment: Antagonism of apomorphine induced climbing was determined in female swiss -Webster mice after (po) administration of 40 mg/kg. The experiment is classed as functional. In outline: as §2
The subject of experiment [27] is Mus musculus. Put plainly: Antagonism of apomorphine induced climbing was determined in female swiss -Webster mice after (po) administration of 5 mg/kg. The experiment is classed as functional. The essentials: as §2
Experiment [28] relates to Mus musculus. Put plainly: Antagonism of apomorphine induced climbing was determined in female swiss -Webster mice after (p.o.) +SKF525A administration of 10 mg/kg. Conditions: route oral. The experiment is classed as functional. The essentials: as §2
The test system of experiment [29] is Mus musculus. As to the kind of experiment: Antagonism of apomorphine induced climbing was determined in female swiss -Webster mice after (p.o.) +SKF525A administration of 2.5 mg/kg. In kind it is functional. Conditions: route oral. In outline:
as §2

For experiment [30], the system named is Mus musculus. Put plainly: Antagonism of apomorphine induced climbing was determined in female swiss -Webster mice after (p.o.) +SKF525A administration of 20 mg/kg. Conditions: route oral. The experiment is classed as functional. The essentials:
as §2

Experiment [31] concerns Mus musculus. Put plainly: Antagonism of apomorphine induced climbing was determined in female swiss -Webster mice after (po) administration of 2.5 mg/kg. The experiment is classed as functional. In outline: as §2
Experiment [32] has as its system Mus musculus. As to the kind of experiment: Antagonism of apomorphine induced climbing was determined in female swiss -Webster mice after (p.o.) +SKF525A administration of 40 mg/kg. In kind it is functional. Conditions: route oral. In outline: as §2
The test system of experiment [33] is Mus musculus. As to the kind of experiment: Antagonism of apomorphine induced climbing was determined in female swiss -Webster mice after (p.o.) +SKF525A administration of 5 mg/kg. The experiment is classed as functional. The note with it: route oral. In outline: as §2
The test system of experiment [34] is Mus musculus. As to the kind of experiment: Antagonism of apomorphine induced climbing was determined in female swiss -Webster mice after (po) administration of 10 mg/kg. In kind it is functional. The essentials: as §2
Experiment [35] in a line: Number of animals showing dyskinesias was determined in haloperidol sensitized 5 cebus monkeys after (po) administration of 20 mg/kg; 5/5. The experiment is classed as functional. The essentials: as §1
The nature of experiment [36]: Number of animals showing dyskinesias was determined in haloperidol sensitized 5 cebus monkeys after (po) administration of 5 mg/kg. The experiment is classed as functional. In outline: as §1

Chain of D(2) dopamine receptor (Rattus norvegicus) (P61169 whole entry): as above

In the case of `OCCOCCN1CCN(C2=Nc3ccccc3Cc3ccccc32)CC1`, in [1], the No of monkeys worked out at 0. The compound also yielded a % displacement of spiropiperidone in [2] of 22%. In addition, the Activity is reported as 21 in the experiment with Mus musculus [3]; 17 in the experiment with Mus musculus [4]; 2 with Mus musculus [5]; 24 with Mus musculus [6]; 17 with Mus musculus [7]; 10 with Mus musculus [8]. The Activity in the experiment with Mus musculus [9] is recorded as 1; in the experiment on Mus musculus [10] it was 1; in the experiment on Mus musculus [11], 3.

As usually defined, the IC50 is the point on the concentration scale where inhibition reaches its midpoint. Consider `COCC(CN1CCN(C2=Nc3ccccc3Sc3ccccc32)CC1)OC` (stereo not drawn), for which the No of monkeys in experiment [12] and in [13] was 1 throughout. The IC50 at D(2) dopamine receptor was found to be 795 nM. Moreover, the Activity amounted to 1 in the experiment on Mus musculus [14]; 18 in the experiment on Mus musculus [15]; 2 with Mus musculus [16]; 0 in the experiment with Mus musculus [17]; 5 in the experiment with Mus musculus [18]; 17 in the experiment with Mus musculus [19]. The Activity in the experiment with Mus musculus [20] turned out to be 5; with Mus musculus [21] it was 28; in the experiment with Mus musculus [22], 33; in the experiment with Mus musculus [23], 9.

As to `c1ccc2c(c1)N=C(N1CCN(CC3COCCO3)CC1)c1ccccc1S2` (stereo not drawn), the No of monkeys in experiment [24] was determined as 2. The compound further gave a % displacement of spiropiperidone in [2] of 50%. In addition, the Activity is reported as 1 in the experiment with Mus musculus [14]; 14 in the experiment with Mus musculus [15]; 0 in the experiment on Mus musculus [16]; 2 in the experiment with Mus musculus [17]; 6 in the experiment with Mus musculus [18]; 20 in the experiment on Mus musculus [19]. Also, the Activity in the experiment on Mus musculus [20] came to 8; in the experiment with Mus musculus [21] it was 20; in the experiment with Mus musculus [22], 30; in the experiment on Mus musculus [23] it was 13.

Consider `CN1CCN(C2=Nc3ccccc3Oc3ccccc32)CC1`, for which the % displacement of spiropiperidone in [2] is 27%. The Activity in the experiment with Mus musculus [25] is on record as 3; with Mus musculus [26], 3; with Mus musculus [27], 13; in the experiment with Mus musculus [28] it was 24; in the experiment with Mus musculus [29], 25; in the experiment on Mus musculus [30] it was 18. Further, the Activity is on record as 2 in the experiment on Mus musculus [14]; 19 in the experiment with Mus musculus [15]; 0 with Mus musculus [16]; 3 in the experiment with Mus musculus [17]; 13 with Mus musculus [18]; 19 in the experiment with Mus musculus [31]. The Activity with Mus musculus [32] came to 19; with Mus musculus [33] it was 19; in the experiment with Mus musculus [34] it was 10.

Consider `COCC(CCN1CCN(C2=Nc3ccccc3Sc3ccccc32)CC1)OC` (stereo not drawn), for which the No of monkeys amounted to 5 in [35] and 0 in [36]. The IC50 on D(2) dopamine receptor turned out to be 293 nM. Also, the Activity with Mus musculus [14] was 5; with Mus musculus [16], 0; in the experiment with Mus musculus [17] it was 0; in the experiment on Mus musculus [18], 21; in the experiment on Mus musculus [19], 8; in the experiment with Mus musculus [21], 20. In addition, the Activity in the experiment on Mus musculus [22] turned out to be 32; with Mus musculus [23] it was 2.
